From ChEMBL document CHEMBL1138882, “The design, synthesis, and evaluation of organ-specific iron chelators” (J Med Chem, 2006)

How the values were obtained:
[1] = Partition coefficient, log P of the compound; assay type: physicochemical; conditions: octanol/water
Summary of the method: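 Shake-flask direct partition between octanol and TRIS buffer, pH 7.4; expressed as log of the fraction in the octanol layer (log P_app).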

Monkey = test: Iron clearing efficiency in monkey at 150 umol/kg; assay type: functional, Sapajus apella
Summary of the method: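 Cebus apella monkeys (3.5–4 kg) iron-overloaded with iv iron dextran (~500 mg Fe/kg), ≥60 d before use; single po 150 μmol/kg (monosodium salt or 40% Cremophor RH-40/water). Feces and urine collected every 24 h, 4 d before to 5 d after dosing; iron by flame AAS. ICE = 2-day post-drug output minus 4-day pre-drug mean, over theoretical (2:1 complex), percent; mean ± SEM.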

Rattus norvegicus [2] = test: Toxicity in Sprague-Dawley rat at 384 umol/kg, po; assay type: organism-based; conditions: in vivo
Summary of the method: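 Male Sprague-Dawley rats (250–300 g), fasted overnight, gavaged once daily at 384 μmol/kg/d for up to 10 d; fed ~3 h post-dose for 5 h, then fasted. Age-matched controls; monitored at least three times daily, moribund animals euthanized; survivors sacrificed one day after last dose for histopathology.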

Rattus norvegicus [3] = test: Drug level in Sprague-Dawley rat kidney at 300 umol/kg, sc after 0.5 hrs; assay type: ADME, organism-based; conditions: in vivo
Summary of the method: (§1)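 Kidney level after single sc 300 μmol/kg monosodium salt in male Sprague-Dawley rats (250–350 g), n = 3 per time point. Water homogenate (1:2 w/v), methanol protein precipitation, 0.2 μm filtration, RP amide C16 HPLC with UV at 310 nm; linear range 1–1000 μM; reported as nmol/g wet weight, mean.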

Rattus norvegicus [4] = test: Iron clearing efficiency in Sprague-Dawley rat at 300 umol/kg, po; assay type: functional
Summary of the method: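 Bile-duct-cannulated, non-iron-overloaded male Sprague-Dawley rats (400–450 g) given single oral dose, 150 or 300 μmol/kg, as water solution, in 40% Cremophor RH-40/water, or monosodium salt. Bile every 3 h up to 48 h, urine every 24 h; iron by flame AAS. Efficiency = (treated minus control iron excretion)/theoretical output (2:1 complex), percent; mean ± SEM.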

[5] = (§2) Drug level in Sprague-Dawley rat plasma at 300 umol/kg, sc after 0.5 hrs; assay type: ADME, organism-based; conditions: Sprague-Dawley, plasma, 300 umol/kg
Summary of the method: (§3)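 Plasma: male Sprague-Dawley rats (250–350 g) dosed sc once at 300 μmol/kg as monosodium salt; blood by cardiac puncture into sodium citrate, centrifuged; methanol deproteinization, filtered, HPLC-UV 310 nm, detection limit 0.5 μM; μM, mean of n = 3 per time point.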

[6] = Drug level in Sprague-Dawley rat plasma at 300 umol/kg, sc after 2 hrs; assay type: ADME, organism-based; summary of the method: as §3
Rattus norvegicus [7] = test: Drug level in Sprague-Dawley rat kidney at 300 umol/kg, sc after 1 hr; assay type: ADME, organism-based; conditions: in vivo; summary of the method: as §1
Rattus norvegicus [8] = test: Drug level in Sprague-Dawley rat liver at 300 umol/kg, sc after 0.5 hrs; assay type: ADME, organism-based; conditions: in vivo
Summary of the method: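 Liver sampled from male Sprague-Dawley rats (250–350 g) given one sc dose, 300 μmol/kg, as monosodium salt; n = 3 per time point. Homogenized in water, methanol-precipitated, filtered, analysed by HPLC-UV at 310 nm against calibration curves; nmol compound per g wet weight, mean; O-demethylated metabolite also measured.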

Rattus norvegicus [9] = test: Drug level in Sprague-Dawley rat heart at 300 umol/kg, sc after 0.5 hrs; assay type: ADME, organism-based; conditions: in vivo
Summary of the method: (§4)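 Heart drug level: male Sprague-Dawley rats (250–350 g), single sc injection of monosodium salt, 300 μmol/kg; CO2 euthanasia at set times (n = 3 per time point). Tissue homogenized in water 1:2 (w/v), proteins precipitated with 3 vol CH3OH at −20 °C 20 min, filtered; reversed-phase HPLC, UV 310 nm, calibration-curve quantitation; nmol/g wet weight, mean.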

Rattus norvegicus [10] = test: Drug level in Sprague-Dawley rat pancreas at 300 umol/kg, sc after 1 hr; assay type: ADME, organism-based; conditions: in vivo
Summary of the method: (§5)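 Pancreas concentration: single sc 300 μmol/kg (monosodium salt) to male Sprague-Dawley rats (250–350 g), three rats per time point, CO2 euthanasia. Tissue homogenate in water (1:2 w/v), CH3OH protein precipitation, filtration, RP HPLC with 310 nm UV detection; nmol/g wet weight, mean.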

Rattus norvegicus [11] = test: Drug level in Sprague-Dawley rat heart at 300 umol/kg, sc after 4 hrs; assay type: ADME, organism-based; conditions: in vivo; summary of the method: as §4
Rattus norvegicus [12] = test: Drug level in Sprague-Dawley rat pancreas at 300 umol/kg, sc after 4 hrs; assay type: ADME, organism-based; conditions: in vivo; summary of the method: as §5
Rattus norvegicus [13] = test: Drug level in Sprague-Dawley rat heart at 300 umol/kg, sc after 8 hrs; assay type: ADME, organism-based; conditions: in vivo; summary of the method: as §4
Rattus norvegicus [14] = test: as §2; assay type: ADME, organism-based; conditions: in vivo, 0.5 h; summary of the method: as §3

logP [1] | Drug uptake (Rattus norvegicus [3]) [nmol/g] | concentration at 0.5 h [5] [µM] | concentration at 2 h [6] [µM] | Drug uptake (Rattus norvegicus [7]) [nmol/g] | Drug uptake (Rattus norvegicus [8]) [nmol/g] | Drug uptake (Rattus norvegicus [9]) [nmol/g] | Drug uptake (Rattus norvegicus [10]) [nmol/g] | Drug uptake (Rattus norvegicus [11]) [nmol/g] | Drug uptake (Rattus norvegicus [12]) [nmol/g] | Drug uptake (Rattus norvegicus [13]) [nmol/g] | Cp (Rattus norvegicus [14]) [µM] | SMILES | Activity (Monkey) [%] | Activity (Rattus norvegicus [2]) | Activity (Rattus norvegicus [4]) [%]
-1.14 | 1216 | – | – | – | – | – | – | – | – | – | – | C[C@]1(C(=O)O)CSC(c2cc(O)ccc2O)=N1 | 12.6 | Non-toxic | 1
– | 667 | 209 | 5 | – | – | – | – | – | – | – | – | O=C(O)[C@H]1CSC(c2ccc(O)cc2O)=N1 | 4.2 | Non-toxic | 2.9
-0.95 | 1375 | – | – | – | 924 | 259 | – | – | – | 3 | 907 | COc1ccc(C2=N[C@@](C)(C(=O)O)CS2)c(O)c1OC | – | Toxic | 16.6
-1.28 | – | – | – | – | – | 185 | – | – | – | – | – | COc1ccc(C2=N[C@@H](C(=O)O)CS2)c(O)c1OC | 12.4 | Non-toxic | 11.9

The next lines start with the compound.

SMILES | logP [1] | Drug uptake (Rattus norvegicus [3]) [nmol/g] | concentration at 0.5 h [5] [µM] | concentration at 2 h [6] [µM] | Drug uptake (Rattus norvegicus [7]) [nmol/g] | Drug uptake (Rattus norvegicus [8]) [nmol/g] | Drug uptake (Rattus norvegicus [9]) [nmol/g] | Drug uptake (Rattus norvegicus [10]) [nmol/g] | Drug uptake (Rattus norvegicus [11]) [nmol/g] | Drug uptake (Rattus norvegicus [12]) [nmol/g] | Drug uptake (Rattus norvegicus [13]) [nmol/g] | Cp (Rattus norvegicus [14]) [µM] | Activity (Monkey) [%] | Activity (Rattus norvegicus [2]) | Activity (Rattus norvegicus [4]) [%]
C[C@]1(C(=O)O)CSC(c2ccc(O)cc2O)=N1 [DEFERITRIN] | – | 361 | 92 | 13 | 179 | 124 | – | – | – | – | – | – | 16.8 | Non-toxic | 1.1
COc1ccc(C2=N[C@@](C)(C(=O)O)CS2)c(O)c1 | – | 282 | – | – | – | – | – | – | – | – | – | – | 24.4 | Toxic | 6.6
COc1ccc(O)c(C2=N[C@@](C)(C(=O)O)CS2)c1 | -0.61 | – | 803 | – | – | 382 | 208 | 153 | – | – | – | – | 18.9 | Toxic | 6.3
COc1ccc(C2=N[C@@H](C(=O)O)CS2)c(O)c1 | – | – | – | – | – | – | – | – | – | – | – | – | 16.2 | Non-toxic | 11.6
COc1ccc(O)c(C2=N[C@@H](C(=O)O)CS2)c1 | -0.81 | – | – | – | – | 564 | 380 | – | 61 | 45 | – | – | 12 | Non-toxic | 8.9
O=C(O)[C@H]1CSC(c2cc(O)ccc2O)=N1 | -1.52 | 629 | – | – | – | – | 42 | – | – | – | – | – | 1.8 | Non-toxic | –
